{"data": "Measurements collected from several papers", "organism": "Plasmodium falciparum", "observed": "parasite growth", "note": "Compare with care: the assays were run in different laboratories."}
{"SMILES": "CCCCCCCc1c(O)cc(CC=C(C)C)c(O)c1C=O", "system": "W2", "setting": "72 h, drug-resistant strain, blood stage", "IC50": "2.7 µg/mL"}
{"SMILES": "Cc1cc(NCCc2ccccc2)nc(N=C(N)Nc2ccc(Cl)cc2)n1", "test": "SYBR Green", "setting": "blood stage", "IC50": "280 nM"}
{"SMILES": "CCN(CC)CCCC(C)Nc1ccnc2cc(Cl)ccc12 (centres unmarked)", "system": "D6", "setting": "72 h, blood stage", "IC50": "0.01 µg/mL"}
{"SMILES": "NC1CCN(c2nc3cc(Cl)ccc3n2Cc2ccccc2)CC1", "system": "NF54", "setting": "blood stage", "IC50": "22 nM"}
{"SMILES": "CO[C@H]1C[C@@H](C[C@H](C)[C@H]2CC(=O)[C@@H](C)/C=C(\\C)[C@H](O)[C@H](OC)C(=O)[C@@H](C)C[C@@H](C)/C=C/C=C/C=C(\\C)[C@H](OC)C[C@H]3CC[C@H](C)[C@](O)(O3)C(=O)C(=O)N3CCCC[C@@H]3C(=O)O2)CC[C@@H]1OCCO (racemic)", "test": "SYBR Green", "setting": "blood stage", "IC50": "1250 nM"}
{"SMILES": "NCCCCNc1nc2cc(Cl)ccc2n1Cc1ccccc1", "system": "NF54", "setting": "blood stage", "IC50": "1340 nM"}
{"SMILES": "Fc1ccc(-c2nc3c(N4CCCN(CC5CC5)CC4)nccc3[nH]2)cc1F", "system": "NF54", "setting": "blood stage", "IC50": "20 nM"}
{"SMILES": "O=C(Nc1cc(F)ccc1C(=O)O)c1ccc(-c2ccccc2)cc1", "system": "NF54", "setting": "48 h, blood stage", "IC50": "> 10000 nM"}
{"SMILES": "Cc1ccc2oc(-c3cc(NC(=O)Cc4ccccc4)ccc3Cl)nc2c1", "test": "SYBR Green", "setting": "blood stage", "IC50": "23400 nM"}
{"SMILES": "O=C1C(O)=C([C@H]2CC[C@H](c3ccc(Cl)cc3)CC2)C(=O)c2ccccc21", "system": "3D7", "setting": "72 h, blood stage", "IC50": "0.4 nM"}
{"SMILES": "O=C(Nc1c(F)cccc1C(=O)O)c1ccc(-c2ccccc2)cc1", "system": "NF54", "setting": "48 h, blood stage", "IC50": "> 10000 nM"}
{"SMILES": "COc1cccc(N2CCN(C3=Nc4c(F)cccc4[C@H](CC(=O)O)N3c3cc(C(F)(F)F)ccc3OC)CC2)c1", "test": "SYBR Green", "setting": "blood stage", "IC50": "9950 nM"}
{"SMILES": "Cc1cccc(C(=O)O)c1NC(=O)c1ccc(-c2ccccc2)cc1", "test": "resazurin", "system": "NF54", "setting": "48 h, gametocyte", "IC50": "1140 nM"}
{"SMILES": "C[C@@H]1CC[C@H]2[C@@H](C)C(=O)O[C@@H]3O[C@@]4(C)CC[C@@H]1[C@]32OO4", "system": "D6", "setting": "72 h, blood stage", "IC50": "0.0047 µg/mL"}
{"SMILES": "COC1=CC(c2ccc[nH]2)=NC1=Cc1ccc(CCCCCCCCCCCCO)[nH]1", "system": "D6", "setting": "blood stage", "IC50": "38 nM"}
{"SMILES": "Cc1cc(NC(=O)Nc2ccc3c(c2)OC(F)(F)O3)cc(C(F)(F)F)n1", "system": "NF54", "setting": "blood stage", "IC50": "290 nM"}
{"SMILES": "O=C(Nc1ccc(F)cc1C(=O)O)c1ccc(-c2ccccc2)cc1", "system": "NF54", "setting": "48 h, blood stage", "IC50": "> 10000 nM"}
{"SMILES": "C[C@@]12CC[C@@H](O)[C@]3(C)C4=CC(=O)OCC4=C[C@@H](OC1=O)C23 (some centres unmarked)", "system": "W2", "setting": "72 h, drug-resistant strain, blood stage", "IC50": "0.67 µg/mL"}
{"SMILES": "COc1cccc2c(=O)c(C)c(-c3ccc(Cc4ccc(OC(F)(F)F)cc4)cc3)[nH]c12", "system": "3D7", "setting": "blood stage", "IC50": "> 350 nM"}
{"SMILES": "O=C(O)c1cc(F)ccc1NC(=O)c1ccccc1-c1ccccc1", "test": "resazurin", "system": "NF54", "setting": "48 h, gametocyte", "IC50": "674 nM"}
{"SMILES": "C#CCCCCCCCCCCCC(O)CC(O)CO (centres unmarked)", "system": "D6", "setting": "blood stage", "IC50": "25.9 µg/mL"}
{"SMILES": "Clc1ccc2c(nc(N3CCNCC3)n2Cc2ccccc2)c1-c1ccncc1", "system": "NF54", "setting": "blood stage", "IC50": "2170 nM"}
{"SMILES": "COC1=CC(c2ccc[nH]2)=NC1=Cc1ccc(CCCCCCCCCCO)[nH]1", "system": "D6", "setting": "blood stage", "IC50": "108 nM"}
{"SMILES": "COC(=O)c1ccc2c(c1)nc(C1CCNCC1)n2Cc1ccccc1", "system": "NF54", "setting": "blood stage", "IC50": "3830 nM"}
{"SMILES": "CCN(CC)CCCC(C)Nc1ccnc2cc(Cl)ccc12 (centres unmarked)", "test": "ELISA", "system": "3D7", "setting": "blood stage", "IC50": "7.4 nM"}
{"SMILES": "C/C=C/C=C/C=C/c1c(O)cc(CC=C(C)C)c(O)c1C=O", "system": "D6", "setting": "72 h, blood stage", "IC50": "1.8 µg/mL"}
{"SMILES": "CCN(CC)CCCC(C)Nc1ccnc2cc(Cl)ccc12 (centres unmarked)", "system": "D6", "setting": "blood stage", "IC50": "10 nM"}
{"SMILES": "NCCNc1nc2cc(Cl)ccc2n1Cc1ccccc1", "system": "NF54", "setting": "blood stage", "IC50": "245 nM"}
{"SMILES": "C[C@@H]1CC[C@H]2[C@@H](C)C(=O)O[C@@H]3O[C@@]4(C)CC[C@@H]1[C@]32OO4", "system": "W2", "setting": "drug-resistant strain, blood stage", "IC50": "0.009 µg/mL"}
{"SMILES": "Brc1ccc2c(c1)nc(C1CCNCC1)n2Cc1ccccc1", "system": "NF54", "setting": "blood stage", "IC50": "28 nM"}
{"SMILES": "CCOc1ccc(-c2nc(CNCCc3ccc(F)cc3)cs2)cc1", "test": "SYBR Green", "setting": "blood stage", "IC50": "17100 nM"}
{"SMILES": "CS(=O)(=O)c1ccc2c(c1)nc(C1CCNCC1)n2Cc1ccccc1", "system": "NF54", "setting": "blood stage", "IC50": "> 10000 nM"}
{"SMILES": "CCN(CC)CCCC(C)Nc1ccnc2cc(Cl)ccc12 (centres unmarked)", "system": "D10", "setting": "72 h", "IC50": "20 nM"}
{"SMILES": "COc1cc(NC(C)CCCNCOC(=O)NCCCC(C)Nc2cc(OC)cc3cccnc23)c2ncccc2c1.Cl.Cl (centres unmarked)", "system": "W2", "setting": "drug-resistant strain, blood stage", "IC50": "2.7 µg/mL"}
{"SMILES": "Cc1onc(-c2ccccc2)c1-c1ccc(S(N)(=O)=O)cc1", "test": "SYBR Green", "setting": "blood stage", "IC50": "> 100000 nM"}
{"SMILES": "O=C(Nc1ccnc(C(F)(F)F)c1)Nc1cccc2c1OC(F)(F)O2", "system": "NF54", "setting": "blood stage", "IC50": "700 nM"}
{"SMILES": "C[C@@H](c1cc(Cl)cc(Cl)c1)N(C)c1ncc2c(N)nc(N)nc2n1", "test": "SYBR Green", "setting": "blood stage", "IC50": "8180 nM"}
{"SMILES": "CN1CCN(C2CCN(c3nccc4[nH]c(-c5cc(F)cc(F)c5)nc34)CC2)CC1", "system": "NF54", "setting": "blood stage", "IC50": "< 100 nM"}
{"SMILES": "CC[C@@H](C)[C@H]1O[C@@H](c2c(O)c(-c3ccccc3)cn(O)c2=O)[C@H](C)C[C@@H]1C", "system": "D6", "setting": "72 h, blood stage", "IC50": "0.33 µg/mL"}
{"SMILES": "CCCCCCCCCCCCCC(O)CC(O)CO (centres unmarked)", "system": "D6", "setting": "blood stage", "IC50": "28.2 µg/mL"}
{"SMILES": "CN1CCC(NCc2cccc(-c3ccc(S(=O)(=O)NCc4ccccc4)cc3)c2)CC1", "test": "SYBR Green", "setting": "blood stage", "IC50": "593 nM"}
